# In paper PMC12495087 (ESMO Open, 2025):
# Columns and labels:
# [1] = test system: RET-fusion-positive NSCLC; assay: phase I study: tumor response per RECIST v.1.1, NSCLC; assay type: in vivo, human
# [2] = test system: tumors with local RET results; assay: clinical outcome by local RET result; assay type: in vivo, human
# Method in brief: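 RET alteration was confirmed locally by DNA- or RNA-based assays of tumour tissue or blood. Patients took oral drug once daily in 28-day cycles (10–150 mg escalation; expansion at recommended phase II dose). Investigator assessed response by RECIST v1.1 in patients with evaluable overall response and percent tumour-size change from baseline. ORR and DCR summarised with two-sided 95% exact CIs.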
# [3] = test system: advanced solid tumors with RET gene alteration; assay: phase I study: tumor response per RECIST v.1.1, evaluable analysis set; assay type: in vivo, human
# Method in brief: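 Investigator assessed response by RECIST v1.1. Drug was taken orally once daily in 28-day cycles, 10–150 mg in part A escalation and 75 mg in part B expansion, until progression. ORR and DCR summarised with two-sided 95% exact CIs. Duration of response and other time-to-event endpoints estimated by Kaplan–Meier.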
# [4] = test system: tumors with cfDNA-detected RET alterations; assay: clinical outcome by cfDNA RET alteration; assay type: in vivo, human
# Method in brief: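 Adults with advanced RET-altered solid tumours took oral drug once daily in 28-day cycles (10–150 mg dose escalation; expansion at recommended phase II dose). RET status came from plasma cfDNA drawn at screening (within 28 days pre-dose), cycle 1 day 15 (±2 days) and cycle 2 day 1. Investigator assessed response by RECIST v1.1 in patients with evaluable response and tumour-size change. ORR/DCR given with two-sided 95% exact CIs.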
# [5] = molecular target: RET; conditions: read-out: kd, potency against RET; cited from earlier work
# [6] = test system: vascular endothelial growth factor receptor 2; conditions: cited from earlier work
# [7] = phase I study: plasma pharmacokinetics; assay type: in vivo, human
# [8] = 58 patients with cfDNA RET alterations
# [9] = cfDNA RET alteration total, n = 58
smiles,measurement,setting,value
COc1cc2cc(-c3ccc(CC(=O)Nc4cc(C(C)(C)C(F)(F)F)no4)cn3)cnc2cc1OC [BOS172738],median PFS,[1]; NSCLC,6.18 months
same,median DoR,[1]; confirmed responders with NSCLC,10.17 months
same,BOR: PD,"[2]; local Indel, n = 6",1 (17) n (%)
same,BOR: PR,"[2]; local Indel, n = 6",1 (17) n (%)
same,BOR: SD,"[2]; local Indel, n = 6",4 (67) n (%)
same,DCR (PR + SD),"[2]; local Indel, n = 6",5 (83) n (%)
same,ORR,"[2]; local Indel, n = 6",1 (17) n (%)
same,BOR: PD,"[2]; local RET fusions, n = 57",10 (18) n (%)
same,BOR: PR,"[2]; local RET fusions, n = 57",21 (37) n (%)
same,BOR: SD,"[2]; local RET fusions, n = 57",26 (46) n (%)
same,DCR (PR + SD),"[2]; local RET fusions, n = 57",47 (82) n (%)
same,ORR,"[2]; local RET fusions, n = 57",21 (37) n (%)
same,BOR: PD,"[2]; local RET total, n = 93",20 (22) n (%)
same,BOR: PR,"[2]; local RET total, n = 93",28 (30) n (%)
same,BOR: SD,"[2]; local RET total, n = 93",45 (48) n (%)
same,DCR (PR + SD),"[2]; local RET total, n = 93",73 (78) n (%)
same,ORR,"[2]; local RET total, n = 93",28 (30) n (%)
same,BOR: PD,"[2]; local SNV, n = 30",9 (30) n (%)
same,BOR: PR,"[2]; local SNV, n = 30",6 (20) n (%)
same,BOR: SD,"[2]; local SNV, n = 30",15 (50) n (%)
same,DCR (PR + SD),"[2]; local SNV, n = 30",21 (70) n (%)
same,ORR,"[2]; local SNV, n = 30",6 (20) n (%)
same,objective DCR (ODCR),"[3]; 100 mg dose, part A",93%
same,median time to response,[3]; all confirmed responders,1.79 months
same,reduction in brain target lesions,"[3]; one patient with brain metastases, first post-baseline scan",43%
same,median PFS,"[3]; overall, evaluable analysis set",7.16 months
same,BOR: CR,"[3]; parts A and B total, N=101",No patients
same,intracranial activity,[3]; patients with brain metastases,intracranial activity was also observed
same,partial responses as best response,[4]; [8],29%
same,progressive disease as best response,[4]; [8],28%
same,stable disease as best response,[4]; [8],43%
same,BOR: PD,[4]; [9],16 (28) n (%)
same,BOR: PR,[4]; [9],17 (29) n (%)
same,BOR: SD,[4]; [9],25 (43) n (%)
same,DCR (PR + SD),[4]; [9],42 (72) n (%)
same,ORR,[4]; [9],17 (29) n (%)
same,BOR: PD,"[4]; cfDNA RET fusions + SNV, n = 2",1 (50) n (%)
same,BOR: PR,"[4]; cfDNA RET fusions + SNV, n = 2",1 (50) n (%)
same,BOR: SD,"[4]; cfDNA RET fusions + SNV, n = 2",0 n (%)
same,DCR (PR + SD),"[4]; cfDNA RET fusions + SNV, n = 2",1 (50) n (%)
same,ORR,"[4]; cfDNA RET fusions + SNV, n = 2",1 (50) n (%)
same,BOR: PD,"[4]; cfDNA RET fusions, n = 37",6 (16) n (%)
same,BOR: PR,"[4]; cfDNA RET fusions, n = 37",12 (32) n (%)
same,BOR: SD,"[4]; cfDNA RET fusions, n = 37",19 (51) n (%)
same,DCR (PR + SD),"[4]; cfDNA RET fusions, n = 37",31 (84) n (%)
same,ORR,"[4]; cfDNA RET fusions, n = 37",12 (32) n (%)
same,BOR: PD,"[4]; cfDNA SNV, n = 19",9 (47) n (%)
same,BOR: PR,"[4]; cfDNA SNV, n = 19",4 (21) n (%)
same,BOR: SD,"[4]; cfDNA SNV, n = 19",6 (32) n (%)
same,DCR (PR + SD),"[4]; cfDNA SNV, n = 19",10 (53) n (%)
same,ORR,"[4]; cfDNA SNV, n = 19",4 (21) n (%)
same,Kd,[5],≤ 1 nM
same,specificity to RET compared with vascular endothelial growth factor receptor 2,[6],> 300 fold
same,plasma concentrations remained quantifiable through,"[7]; after dosing, cycle 1 day 1 and day 15",≥ 24 h
same,half-life,"[7]; human, plasma, oral",41.9 to 84.1 h
same,Tmax,"[7]; human, plasma, oral, cycle 1 day 1, range across all dose levels",3 to 10 h
same,Tmax,"[7]; human, plasma, oral, cycle 1 day 15, range across dose levels",1 to 3.1 h
same,steady state reached by,"[7]; most treatment groups, based on mean trough concentration and effective t½",≤ 15 days
